Calls of active or inactive are those of the source. The calls are words filed in the database; no cut-off is given here.
Key:
A2780S [1] = experiment: Antiproliferative activity against human A2780S cells after 48 hrs by MTT assay; type: functional, cell-based
Outline: (§1)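 Cells seeded at 3×10³/well and grown 24 h, then exposed 48 h to six final concentrations, twofold steps down from 30. MTT (5 mg/mL) was added for 2–4 h at 37 °C. Supernatant was removed, formazan dissolved in DMSO, and OD read at 570 nm. Results are given as IC50, or as percent inhibition where IC50 exceeds the top concentration. At least three runs.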

A2780/Taxol = experiment: Antiproliferative activity against human A2780T cells after 48 hrs by MTT assay; type: functional, cell-based; outline: as §1
BGC-823 = experiment: Antiproliferative activity against human BGC823 cells after 48 hrs by MTT assay; type: functional, cell-based; details: BGC-823, 48 h; outline: as §1
CT26 = experiment: Antiproliferative activity against mouse CT26 cells after 48 hrs by MTT assay; type: functional, cell-based; details: CT26, 48 h; outline: as §1
HCT-116 [2] = experiment: Cell cycle arrest in human HCT116 cells assessed as accumulation at G1 phase at 7.5 uM after 24 hrs by propidium iodide staining-based flow cytometric method (reference value: 43.79%); type: functional
HCT-116 [3] = experiment: Cell cycle arrest in human HCT116 cells assessed as accumulation at S phase at 7.5 uM after 24 hrs by propidium iodide staining-based flow cytometric method (reference value: 36.43%); type: functional
HCT-116 [4] = experiment: Cell cycle arrest in human HCT116 cells assessed as accumulation at G2 phase at 7.5 uM after 24 hrs by propidium iodide staining-based flow cytometric method (reference value: 26.10%); type: functional
HCT-116 [5] = experiment: Cell cycle arrest in human HCT116 cells assessed as accumulation at G1 phase at 10 uM after 24 hrs by propidium iodide staining-based flow cytometric method (reference value: 43.79%); type: functional
HCT-116 [6] = experiment: Cell cycle arrest in human HCT116 cells assessed as accumulation at G2 phase at 10 uM after 24 hrs by propidium iodide staining-based flow cytometric method (reference value: 26.10%); type: functional
HCT-116 [7] = experiment: Cell cycle arrest in human HCT116 cells assessed as accumulation at G1 phase at 7.5 uM after 48 hrs by propidium iodide staining-based flow cytometric method (reference value: 40.75%); type: functional
HCT-116 [8] = experiment: Cell cycle arrest in human HCT116 cells assessed as accumulation at S phase at 7.5 uM after 48 hrs by propidium iodide staining-based flow cytometric method (reference value: 34.83%); type: functional
HCT-116 [9] = experiment: Cell cycle arrest in human HCT116 cells assessed as accumulation at G1 phase at 10 uM after 48 hrs by propidium iodide staining-based flow cytometric method (reference value: 40.75%); type: functional
HCT-116 [10] = experiment: Cell cycle arrest in human HCT116 cells assessed as accumulation at G2 phase at 10 uM after 48 hrs by propidium iodide staining-based flow cytometric method (reference value: 31.27%); type: functional
HCT-116 [11] = experiment: Induction of apoptosis in human HCT116 cells assessed as nuclear fragmentation at 7.5 to 12.5 uM after 24 hrs by Hoechst 33342 staining-based fluorescence microscopic method; type: functional, cell-based
Outline: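 HCT116 cells (1×10⁵/well) cultured 24 h, then exposed to 0, 7.5, 10 or 12.5 μM (final) for 24 h. Rinsed in PBS, fixed in 75% ethanol and checked by inverted microscopy. Then stained with Hoechst 33342 (2 μg/mL in PBS) and scored for apoptotic nuclear morphology under fluorescence microscopy.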

HCT-116 [12] = experiment: Cell cycle arrest in human HCT116 cells assessed as accumulation at sub G1 phase at 10 uM after 24 hrs by propidium iodide staining-based flow cytometric method (reference value: 1.73%); type: functional
HCT-116 [13] = experiment: Cell cycle arrest in human HCT116 cells assessed as accumulation at sub G1 phase at 12.5 uM after 24 hrs by propidium iodide staining-based flow cytometric method (reference value: 1.73%); type: functional
HCT-116 [14] = experiment: Cell cycle arrest in human HCT116 cells assessed as accumulation at sub G1 phase at 7.5 uM after 48 hrs by propidium iodide staining-based flow cytometric method (reference value: 0.86%); type: functional
HCT-116 [15] = experiment: Cell cycle arrest in human HCT116 cells assessed as accumulation at sub G1 phase at 10 uM after 48 hrs by propidium iodide staining-based flow cytometric method (reference value: 0.86%); type: functional
HCT-116 [16] = experiment: Induction of apoptosis in human HCT116 cells assessed as early apoptotic cells at 7.5 uM after 24 hrs by annexin V-FITC/propidium iodide staining-based flow cytometric method (reference value: 1.9%); type: functional
HCT-116 [17] = experiment: Induction of apoptosis in human HCT116 cells assessed as late apoptotic cells at 7.5 uM after 24 hrs by annexin V-FITC/propidium iodide staining-based flow cytometric method (reference value: 2.77%); type: functional
HCT-116 [18] = experiment: Induction of apoptosis in human HCT116 cells assessed as necrotic cells at 7.5 uM after 24 hrs by annexin V-FITC/propidium iodide staining-based flow cytometric method (reference value: 1.85%); type: functional
Outline: (§2)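 HCT116 cells seeded at 1×10⁶ cells/mL in 6-well plates for 24 h, then exposed to 0, 7.5, 10 or 12.5 μM for a further 24 h or 48 h. Cells washed twice in PBS, then stained with Annexin V-FITC plus PI (100 μg/mL stock) in binding buffer (10 mM HEPES, pH 7.4, 2.5 mM CaCl₂) for 30 min at room temperature in the dark. Early and late apoptotic fractions gated by flow cytometry.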

HCT-116 [19] = experiment: Induction of apoptosis in human HCT116 cells assessed as early apoptotic cells at 10 uM after 24 hrs by annexin V-FITC/propidium iodide staining-based flow cytometric method (reference value: 1.9%); type: functional
HCT-116 [20] = experiment: Induction of apoptosis in human HCT116 cells assessed as viable cells at 10 uM after 24 hrs by annexin V-FITC/propidium iodide staining-based flow cytometric method (reference value: 93.48%); type: functional; details: HCT-116, 24 h, read-out: Activity; outline: as §2
HCT-116 [21] = experiment: Induction of apoptosis in human HCT116 cells assessed as early apoptotic cells at 12.5 uM after 24 hrs by annexin V-FITC/propidium iodide staining-based flow cytometric method (reference value: 1.9%); type: functional
HCT-116 [22] = experiment: Induction of apoptosis in human HCT116 cells assessed as late apoptotic cells at 12.5 uM after 24 hrs by annexin V-FITC/propidium iodide staining-based flow cytometric method (reference value: 2.77%); type: functional
HCT-116 [23] = experiment: Induction of apoptosis in human HCT116 cells assessed as early apoptotic cells at 7.5 uM after 48 hrs by annexin V-FITC/propidium iodide staining-based flow cytometric method (reference value: 1.6%); type: functional
HCT-116 [24] = experiment: Induction of apoptosis in human HCT116 cells assessed as viable cells at 7.5 uM after 48 hrs by annexin V-FITC/propidium iodide staining-based flow cytometric method (reference value: 95.05%); type: functional; details: HCT-116, 48 h, read-out: Activity; outline: as §2
HCT-116 [25] = experiment: Induction of apoptosis in human HCT116 cells assessed as necrotic cells at 10 uM after 48 hrs by annexin V-FITC/propidium iodide staining-based flow cytometric method (reference value: 2.29%); type: functional
HCT-116 [26] = experiment: Induction of apoptosis in human HCT116 cells assessed as late apoptotic cells at 12.5 uM after 48 hrs by annexin V-FITC/propidium iodide staining-based flow cytometric method (reference value: 1.06%); type: functional
A2780S [27] = experiment: Antiproliferative activity against human A2780S cells at 15 uM after 48 hrs by MTT assay relative to control; type: functional; outline: as §1

Work on `C[C@@H]1Oc2ccc3ccccc3c2[C@@H]2[C@@H]1C=C(C=O)[C@@H](C)[C@]21C(=O)Nc2ccccc21` yielded an IC50 (A2780S [1]) of 7.91 µM, an IC50 (A2780/Taxol) of 23.4 µM and an IC50 (BGC-823) greater than 30 µM. The IC50 (CT26) was 9.5 µM, the Activity (HCT-116 [2]) was 46.1% and the Activity (HCT-116 [3]) was 32.56%. It also gave an Activity (HCT-116 [4]) of 28.5%, an Activity (HCT-116 [5]) of 75.18% and an Activity (HCT-116 [6]) of 21.05%. It also gave an Activity (HCT-116 [7]) of 49.85%, an Activity (HCT-116 [8]) of 23.94% and an Activity (HCT-116 [9]) of 82.32%. The Activity (HCT-116 [10]) was 18.42%, the Activity (HCT-116 [11]) was “Active” and the Activity (HCT-116 [12]) was 15.92%. For the same compound, the Activity (HCT-116 [13]) was 37.03%, the Activity (HCT-116 [14]) was 4.19% and the Activity (HCT-116 [15]) was 32.93%. The Activity (HCT-116 [16]) was 3.78%, the Activity (HCT-116 [17]) was 4.71% and the Activity (HCT-116 [18]) was 1.6%. It also gave an Activity (HCT-116 [19]) of 11.32%, a viability at 10 µM (HCT-116 [20]) of 76.1% and an Activity (HCT-116 [21]) of 33.2%. For the same compound, the Activity (HCT-116 [22]) was 17.98%, the Activity (HCT-116 [23]) was 4.18% and the viability at 7.5 µM (HCT-116 [24]) was 91.7%. For the same compound, the Activity (HCT-116 [25]) was 2.82%, the Activity (HCT-116 [26]) was 18.89% and the inhibition at 15 µM (A2780S [27]) was 61.7 to 72.4%.
